An excerpt weighted towards active compounds, which were near 2.2% of everything screened.
DDE Tn7 FP inh = DD(E)-Tn7 binding inhibition, primary FP screen | P02675 | FP displacement of FITC-Tn7 peptide from fibrin DD(E); 0% = median of compound wells per plate | inhibition, % at 8.3 µM | hit rate 0.13% among 370,000;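 active = inhibition above the mean of compounds falling within the control limits plus 3 SD of them, cut at about 14% in these data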
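Assay system: Human fibrin DD(E) protein | Medium: Tris buffer with calcium and detergent, pH 7.8 | Reagent: 0.1 µM fluorescent Tn7 | Compound dosing: Single point at 8.3 µM | Times: 10 min preincubation, 3 h with tracer, room temperature | Detection: Fluorescence polarization of the labelled Tn7 tracer | Controls: Aha-Tn7 high control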
KLK7 zymogen act = activates the human kallikrein-7 zymogen | activation, % at 7 µM | hit rate 0.9% among 370,000 | purified proKLK7, EDANS-DABCYL substrate fluorescence; 100% is mature enzyme control, 0% vehicle;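 active = activation above the mean of all tested compounds plus 3 SD, computed per campaign excluding outliers beyond control limits, cut at about 13% in these data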
Neddyl block = blocks human cullin neddylation; calls only at 25 µM; AID 651699; TR-FRET cullin neddylation, biochemical; hit rate 0.58% among 360,000; in the data active = inhibition above about 36%
Target sequence (P61081 whole entry, looked up): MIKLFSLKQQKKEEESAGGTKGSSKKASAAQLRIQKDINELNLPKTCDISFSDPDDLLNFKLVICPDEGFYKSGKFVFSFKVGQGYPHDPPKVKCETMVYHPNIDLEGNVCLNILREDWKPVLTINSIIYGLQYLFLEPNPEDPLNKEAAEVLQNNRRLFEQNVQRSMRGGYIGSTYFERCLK
Target sequence (Q13564 whole entry, looked up): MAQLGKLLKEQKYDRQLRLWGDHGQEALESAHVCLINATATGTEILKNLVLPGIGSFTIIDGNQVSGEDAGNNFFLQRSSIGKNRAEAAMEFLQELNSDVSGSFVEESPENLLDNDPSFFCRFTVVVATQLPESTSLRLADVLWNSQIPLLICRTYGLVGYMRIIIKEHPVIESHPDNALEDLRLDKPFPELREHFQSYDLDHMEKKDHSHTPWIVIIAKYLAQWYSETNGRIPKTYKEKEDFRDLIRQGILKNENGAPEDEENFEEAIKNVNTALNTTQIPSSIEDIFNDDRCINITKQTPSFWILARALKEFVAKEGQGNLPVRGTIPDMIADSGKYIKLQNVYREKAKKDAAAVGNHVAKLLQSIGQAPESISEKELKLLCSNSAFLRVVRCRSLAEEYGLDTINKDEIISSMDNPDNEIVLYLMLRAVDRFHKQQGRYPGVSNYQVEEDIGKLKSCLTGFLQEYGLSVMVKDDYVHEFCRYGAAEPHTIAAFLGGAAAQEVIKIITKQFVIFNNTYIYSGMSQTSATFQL
Tn6 DDE FP = disrupts Tn6 cyclic peptide binding to fibrin D-Dimer-E complex; P02675; Fibrin DD(E) TRITC-Tn6 fluorescence polarization displacement; inhibition, % at 8.3 µM; hit rate 0.21% among 370,000; AID 720509;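 active = inhibition above a per-campaign cutoff: mean of compounds within control limits plus 3 SD, cut at about 15% in these data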
SKN-1 block = inhibitors of C. elegans SKN-1; C. elegans VP596 Pgst-4::GFP/RFP ratio, acrylamide-induced, 24 h; inhibition, % at 21.8 µM; hit rate 0.49% among 360,000; AID 624304;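 active = interference check ratio from 0.5 to 1.5 plus GFP to RFP signal ratio inhibition reaching or exceeding a fixed threshold, cut at about 30% in these data, passing the limit was not always enough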
MT1-MMP act inh = blocks activation of human MT1-MMP | P50281 | GFP/RFP ratio change, % at 20 µM | hit rate 0.061% among 360,000 | HT1080 RFP-PRO-GFP cells, GFP/RFP ratio fluorescence, overnight; percent of plate control window, DMSO zero;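 active = GFP/RFP ratio change of at least 30% with cell ATP level not reduced by more than half and red fluorescence within 50% of control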
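Assay system: HT1080 cells carrying an RFP-PRO-GFP reporter | Dosing: Single dose of 20 µM compound, 1% DMSO final | Incubation: Cells overnight before dosing, compound overnight, 37 °C, 5% CO2 | Evaluation: GFP/RFP fluorescence ratio | Control set: DMSO and RFP-L50D-GFP cell wells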
KLK7 act conf = proKLK7 activation, confirmation; activation, % at 7 µM; shares compounds with KLK7 zymogen act; hit rate 68% among 3,200; purified proKLK7, EDANS-DABCYL substrate fluorescence; scaled: vehicle 0, mature enzyme 100;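 active = activation, as change over the incubation, above the mean of all tested compounds plus 3 SD, cut at about 13% in these data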
EDANS interfere = counter-screen for kallikrein-7 activators: EDANS-DABCYL optical interference; activation, % at 7 µM; EDANS-DABCYL substrate fluorescence interference, no enzyme, 4 h; solvent 0%, active enzyme control 100%; AID 686952; hit rate 80% among 3,200; shares compounds with KLK7 zymogen act;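 active = activation above the all-compound mean plus 3 SD, ignoring values outside control-based bounds, cut at about 4.8% in these data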;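 note: value is the 4 h activation minus the activation read at time zero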
EDANS interf = EDANS fluorescence interference in dose response, no enzyme; shares compounds with KLK7 zymogen act; EDANS-DABCYL peptide fluorescence interference; EC50, µM; hit rate 20% among 250;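 active = compounds that raise the fluorescence signal in this interference counterscreen, with EC50 at or below 10 µM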;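 note: intact quenched peptide substrate alone read at 355 nm excitation and 520 nm emission; signal is fluorescence gain from T0 to T4 after four hours at room temperature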
Each line names hits and unclear results; the compound was inactive in the other large screens (follow-up assays come after a bar, where shown).

CCOC(=O)C1=C(CSc2nc(-c3ccncc3)ccc2C#N)OC(N)=C(C#N)C1c1ccc(OC)cc1 (stereo not drawn)	KLK7 zymogen act 26 | KLK7 act conf 67 | EDANS interfere 66
COc1ccccc1N(C)S(=O)(=O)c1ccc(C(=O)Nc2ccc(C(N)=O)cc2)cc1	KLK7 zymogen act 24.4 | KLK7 act conf 22.4 | EDANS interfere inactive | EDANS interf inactive
N#Cc1nc(/C=C/c2ccccc2)oc1NCCCN1CCOCC1	KLK7 zymogen act 32 | KLK7 act conf 75 | EDANS interfere 71
O=C(NCCc1cn2cccnc2n1)C1CCC(=O)N(Cc2ccccc2F)C1 (stereo not drawn)	KLK7 zymogen act 34.8 (not shown: Neddyl block) | KLK7 act conf 27.5 | EDANS interfere 23.9
CCN(CC)c1ccc(NC(=O)CSc2nnc(-c3ccc(Cl)cc3)n2Cc2ccco2)cc1	none (no result: Neddyl block, SKN-1 block, MT1-MMP act inh)
CSc1ccc(SC2CN(Cc3ccc(C)cc3)S(=O)(=O)C2)cc1 (stereo not drawn)	none (no result: Neddyl block, SKN-1 block, MT1-MMP act inh)
CCc1c(C(=O)NCCc2ccc(OC)c(OC)c2)[nH]c(C)c1C(C)=O	none
Brc1ccccc1/C=N/Nc1ccc2ccccc2n1	none
CNC(=S)NNC(=O)c1sc(-c2cc(C)on2)nc1C	KLK7 zymogen act 21 | KLK7 act conf 34 | EDANS interfere 37
CCc1ccc(N(C(=O)c2ccco2)C(C(=O)NC2CCCC2)c2ccncc2)cc1 (stereo not drawn)	none
Cc1c(Br)c(=O)oc2c(Br)c(O)ccc12	KLK7 zymogen act 25.6 (not shown: Neddyl block) | KLK7 act conf 15.4 | EDANS interfere 24.9
C=C(C)Cn1c2ccc(NC(=O)NCc3ccccc3)cc2c(=O)n1C	KLK7 zymogen act 28.1 (not shown: Neddyl block) | KLK7 act conf 32.2 | EDANS interfere 25.6 | EDANS interf inactive
CC(C)c1ccc(NC(=O)C2=CC=CN3CCS(=O)(=O)N=C23)cc1	none
C(=N\NC1=Nc2cccc3cccc1c23)/c1ccccc1	none
CC1(C)CC(=O)c2cc(OCC(=O)NCCCN3CCN(c4ccc(F)cc4)CC3)ccc2O1	KLK7 zymogen act 17 (not shown: Neddyl block) | KLK7 act conf inactive | EDANS interfere inactive
Cc1cccn2c(=O)c3cc(C(=O)NCCN4CCOCC4)c(=N)n(CCN4CCOCC4)c3nc12	none (not shown: Neddyl block)
Cc1nc2ccc(S(=O)(=O)NCC(=O)N(C)Cc3ccco3)cc2s1	none
CC1=C(C#N)C(c2cccnc2)C2=C(CCCC2=O)N1 (stereo not drawn)	KLK7 zymogen act 16.6 (not shown: Neddyl block) | KLK7 act conf 50.7 | EDANS interfere 63.6
O=c1c(-c2ccccc2)coc2c(CN3CCCCC3)c(O)ccc12	KLK7 zymogen act 38 (not shown: Neddyl block) | KLK7 act conf 65 | EDANS interfere 63
CC(C)c1ccc(NC(=O)CSc2nnc(CN3CCOCC3)n2C)cc1	none
CCN1CCN(C(=S)Nc2cc(C(=O)OC)ccc2C(=O)OC)CC1	none
CCC(NC(=O)COc1cc2c(c3oc(=O)c(C)c(C)c13)CCC(C)(C)O2)C(=O)O (stereo not drawn)	KLK7 zymogen act 38 (not shown: Neddyl block) | KLK7 act conf 73 | EDANS interfere 74
COc1ccc2ccc3cccc[n+]3c2c1	KLK7 zymogen act 20.6 (not shown: Neddyl block) | KLK7 act conf 18.5 | EDANS interfere 19.4
CN(C)c1nc(N)c2nccnc2n1	KLK7 zymogen act 21 | KLK7 act conf inactive | EDANS interfere inactive
COc1cc2c(cc1OC)CN(CCC(C)c1ccc(Cl)cc1)CC2 (stereo not drawn)	KLK7 zymogen act 21 | KLK7 act conf 148 | EDANS interfere 145
Cc1c(O)ccc2c3c(c(=O)oc12)CCC(C)C3 (stereo not drawn)	KLK7 zymogen act 39.4 (not shown: Neddyl block) | KLK7 act conf 63.0 | EDANS interfere 83.8
O=C(NCCN1CCOCC1)c1cccc(S(=O)(=O)N2CCCCCC2)c1	none (no result: MT1-MMP act inh)
COc1ccccc1N1C(=O)C2C(C(=O)c3ccccc3)=NN(c3ccc(Br)cc3)C2C1=O (stereo not drawn)	KLK7 zymogen act 18 | KLK7 act conf inactive | EDANS interfere inactive
O=C(CSc1ccc2nnc(-c3ccccn3)n2n1)N1CCOCC1	none (not shown: Neddyl block)
COc1ccc(S(=O)(=O)N(C)CC(=O)N2CCOCC2)cc1Cl	none
COc1ccc2ccccc2c1C=NNC(=O)c1cc(-c2ccc(C)cc2)n[nH]1	KLK7 zymogen act 41 (no result: Neddyl block, SKN-1 block, MT1-MMP act inh) | KLK7 act conf inactive | EDANS interfere inactive
Cc1ccc(C23OCCN2CCn2nc4ccccc4c23)cc1 (stereo not drawn)	KLK7 zymogen act 43.9 (not shown: Neddyl block) | KLK7 act conf inactive | EDANS interfere inactive
CCc1nnc(NS(=O)(=O)c2ccc(NC(=O)c3ccc(Br)cc3)cc2)s1	none
CCCCC(CC)Cn1c(N)c(C#N)c2nc3ccccc3nc21 (stereo not drawn)	none (not shown: Neddyl block)
O=C1CSC(=S)N1/N=C/c1cccc(C(F)(F)F)c1	none
CCc1cc2c(=O)c(-c3ccc4c(c3)OCCO4)coc2c(CN2CCCCC2C)c1O (stereo not drawn)	KLK7 zymogen act 16 (not shown: Neddyl block) | KLK7 act conf inactive | EDANS interfere inactive
O=Cc1ccc(OCc2ccccn2)cc1	none
CCOc1ccc2[nH]c(=O)c(CN(Cc3nnnn3Cc3ccco3)C3CCCCC3)cc2c1	none
O=C(O)COc1cccc(NC(=O)c2ccccc2)c1	none
Cc1cc(C)c2c(n1)nn1c(NCCN3CCOCC3)cc(C)nc21	KLK7 zymogen act 33.4 (not shown: Neddyl block) | KLK7 act conf 40.3 | EDANS interfere 31.9 | EDANS interf inactive
CC(=O)Nc1ccc2cc3ccc(NC(C)=O)cc3nc2c1	KLK7 zymogen act 17.3 | KLK7 act conf 34.2 | EDANS interfere 44.2
Cc1noc(C)c1S(=O)(=O)N1CCCC1C(=O)NC(C)(C)C (stereo not drawn)	none
O=c1c2ccccc2c(/C=N/c2nnc(Cc3ccccc3)s2)c(O)n1-c1ccc(Cl)cn1	none
COc1ccc(C2Nc3ccccc3C(=O)N2NS(C)(=O)=O)cc1 (stereo not drawn)	KLK7 zymogen act 61.3 (not shown: Neddyl block) | KLK7 act conf inactive | EDANS interfere 10.6
COC(=O)c1ccc(C(=O)OC)c(NC(=O)CSCC(=O)O)c1	none
CC(=O)c1cccc(OCC(=O)c2cc(C)n(-c3cc(C)on3)c2C)c1	none
Nc1nc(N)c2nc(-c3ccccc3)c(N)nc2n1	KLK7 zymogen act 60 | KLK7 act conf 67 | EDANS interfere 74
CN1/C(=C\C(=O)Nc2ccc(Br)cc2)C(C)(C)c2ccccc21	none

Screening data as filed in PubChem BioAssay.
